Laboratory results taken from the array DNA melting data of Ke et al. (doi:10.1101/2024.01.08.574731).

Legend:
[1] = folding enthalpy; higher = less favourable; fluorescence melt of hairpins on a sequencing array, two-state fit; conditions: sodium 0.088 M
In short: (§1)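 Cy3 signals were normalised both to pre-quench Cy3 and to control constructs. They came from library hairpins carrying annealed Cy3 and quencher oligos on a sequenced MiSeq flow cell, imaged in 50 mM Na-HEPES pH 8.0, 25 mM NaCl, in 2.5 °C steps up to 60 °C. Bootstrapped two-state fits gave melting temperature and folding enthalpy, and four replicates were combined by inverse variance. Fitted temperatures were then raised by 9.35 °C to match UV melts.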

[2] = melting temperature; fluorescence melt of hairpins on a sequencing array, two-state fit, raised by 9.35 °C to match UV melts; conditions: sodium 0.088 M
In short: as §1

| Sequence | folding enthalpy [1] | Tm [2] |
| --- | --- | --- |
| GAGGACCGAAAGGTCTC (((.(((....)))))) | -10.9 kcal/mol | 46.5 °C |
| GATCCCATGGGGATC ((((((...)))))) | -33.2 kcal/mol | 65.8 °C |
| CGGCCGCGGAAACGCCCG (((..(((....)))))) | -20.9 kcal/mol | 42.2 °C |
| GATTATGGAAACATAATC (((((((....))))))) | -38.2 kcal/mol | 49.1 °C |
| GCTCTGCGAAAGCTCAGC (((..((....))..))) | -14.9 kcal/mol | 35.5 °C |
| GTCAAAGGAAACCTTGAC (((((.(....).))))) | -26.9 kcal/mol | 38.2 °C |
| GCGGGGTTCCGC ((((....)))) | -18.7 kcal/mol | 61.1 °C |
| GATCAGACTTCTGATC ((((((....)))))) | -36.3 kcal/mol | 50.3 °C |
| CGGTCGGAAACGAGGCCG ((((((....)))..))) | -23.7 kcal/mol | 41.5 °C |
| GTTAGCGGAAACGCTAGC (.(((((....))))).) | -16.1 kcal/mol | 49.3 °C |
| GCGCTGGGAAACTGGCGC ((((..(....)..)))) | -49.8 kcal/mol | 57.3 °C |
| GGAAACGAAAGTTTCC ((((((....)))))) | -34.6 kcal/mol | 63.3 °C |
| GCGTGAGACGC ((((...)))) | -18.8 kcal/mol | 51 °C |
| GTCAATGGAAACATCGAC (((.(((....))).))) | -33.1 kcal/mol | 33.3 °C |
| GCCAAAGGAAACCTTGGC (((((.(....).))))) | -29 kcal/mol | 48.1 °C |
| GATCCTGGAAACGGGATC (((((.(....).))))) | -42.8 kcal/mol | 50.9 °C |
| GATACCCGAAAGGGGATC (((.(((....))).))) | -30.2 kcal/mol | 60 °C |
| GATCCTAGAGAGGATC ((((((....)))))) | -35.4 kcal/mol | 48 °C |
| GATCGTGAGCACGATC ((((((....)))))) | -37.1 kcal/mol | 55.9 °C |
| GCCAGTGGAAACACCAGC ((..(((....)))..)) | -13.9 kcal/mol | 33.1 °C |
| GACAGCCGAAAGGCGTC (((.(((....)))))) | -12.7 kcal/mol | 60 °C |
| GACAGCCGAAAGGCGGTC (((.(((....))).))) | -20.1 kcal/mol | 67 °C |
| GACAGTCCGAAAGGAGTC (((..(((....)))))) | -17 kcal/mol | 30.3 °C |

| Sequence | folding enthalpy [1] | Tm [2] |
| --- | --- | --- |
| GTGGACGGAAACGCCCAC ((((.((....)).)))) | -56.1 kcal/mol | 53.2 °C |
| GATCGTATTACGATC ((((((...)))))) | -36.1 kcal/mol | 57 °C |
| GCTGTTTCGAAAGAAAGC (((..(((....)))))) | -15.7 kcal/mol | 27.6 °C |
| GATCGGATCACCGATC ((((((....)))))) | -34 kcal/mol | 57.5 °C |
| GTGGTTCGAAAGAACAC (((.(((....)))))) | -16.8 kcal/mol | 47.8 °C |
| GATCGACGGTCGATC ((((((...)))))) | -43.7 kcal/mol | 51.2 °C |
| GATGCGGGAAACTGCATC (((((.(....).))))) | -42.6 kcal/mol | 54.7 °C |
| GTCAGCGAAAGCTAAGAC ((((((....)))..))) | -16.7 kcal/mol | 41.5 °C |
| GCAGTACGAAAGTAGTGC (((.(((....))).))) | -47 kcal/mol | 57.6 °C |
| GCTAAGTCGAAAGACAGC (((..(((....)))))) | -20.2 kcal/mol | 41.2 °C |
| CGAAGGCGGAAACGCTCG (((..(((....)))))) | -20.8 kcal/mol | 37.5 °C |
| GCCAACTCGAAAGAGGGC (((..(((....)))))) | -20.2 kcal/mol | 47.3 °C |
| GAAGATGGAAACATCTTC (((((((....))))))) | -48.6 kcal/mol | 53.5 °C |
| GAACATGGAAACGTGTTC (((((.(....).))))) | -40.1 kcal/mol | 44.8 °C |
| GCCTAGCGAAAGCTCCGC ((..(((....)))..)) | -9.3 kcal/mol | 25.9 °C |
| GGGAATCGAAAGATACCC (((.(((....))).))) | -30.1 kcal/mol | 49.6 °C |
| GCATCGCGAAAGCTACGC ((.(.((....)).).)) | -8.55 kcal/mol | 32.8 °C |
| GACACACGAAAGTGCGTC (((.(((....))).))) | -45.2 kcal/mol | 54.5 °C |
| GATCACAGAAGTGATC ((((((....)))))) | -37.4 kcal/mol | 54.4 °C |
| GATCACTGACGTGATC ((((((....)))))) | -32 kcal/mol | 54.3 °C |
| GCGTAGCGAAAGCTTTGC ((..(((....)))..)) | -7.28 kcal/mol | 42.9 °C |
| GGGCTCGAAAGAGGCCCC ((((((....)))..))) | -12.3 kcal/mol | 67 °C |
| GGTCGGGCGAAAGCCACC (((..(((....)))))) | -11.9 kcal/mol | 34 °C |

| Sequence | folding enthalpy [1] | Tm [2] |
| --- | --- | --- |
| CGATTCGGAAACGATCG (((.(((....)))))) | -32.8 kcal/mol | 44 °C |
| GATCATTATGATGATC ((((((....)))))) | -43.7 kcal/mol | 48.6 °C |
| GTTCGTGGAAACACAAAC (((.(((....))).))) | -22.1 kcal/mol | 34 °C |
| GCACCTGGAAACGGGTGC (((((.(....).))))) | -48 kcal/mol | 60.9 °C |
| GGGACTGGAAACAGTCTC (.(((((....))))).) | -20.6 kcal/mol | 51.7 °C |
| GATCTGCTCGCAGATC ((((((....)))))) | -47.5 kcal/mol | 62.6 °C |
| GATCTTAAGAAAGATC ((((((....)))))) | -22.1 kcal/mol | 36 °C |
| GCTCCGCGAAAGCGTCGC ((..(((....)))..)) | -15.9 kcal/mol | 35.2 °C |
| GGTGGCGAAAGCCCAACC ((((((....)))..))) | -14.8 kcal/mol | 42 °C |
| GTAACCGAAAGGTATAC ((((((....))).))) | -14.9 kcal/mol | 35.2 °C |
| GTTTTCGGAAACGAAGAC ((.((((....)))).)) | -28.8 kcal/mol | 42.5 °C |
| GTGAAGACGAAAGTCCAC (((..(((....)))))) | -18.4 kcal/mol | 41.6 °C |
| GCTAATCGAAAGATGAGC (((.(((....))).))) | -31.4 kcal/mol | 47.8 °C |
| GGTTATACGAAAGTAACC (((..(((....)))))) | -14.7 kcal/mol | 38.1 °C |
| GCAGTGCGAAAGCCCGGC ((.(.((....)).).)) | -18.4 kcal/mol | 45 °C |
| GATCTGACCTCAGATC ((((((....)))))) | -38.9 kcal/mol | 49.3 °C |
| GCCCTGCGAAAGCCGCGC ((.(.((....)).).)) | -10.3 kcal/mol | 34.9 °C |
| GATCGCTACTGCGATC ((((((....)))))) | -34.5 kcal/mol | 68.5 °C |
| GGCGTCGAAAGACTAGCC ((((((....)))..))) | -34 kcal/mol | 54.5 °C |
| GATCCTCTGAGGATC ((((((...)))))) | -33 kcal/mol | 51.9 °C |
| GTATACGAAAGTAGTAC ((((((....))).))) | -11.7 kcal/mol | 29.6 °C |
| GCGGAGGGAAACTTCCGC (((((.(....).))))) | -35.4 kcal/mol | 57.9 °C |
| CGATACCGGAAACGGTCG (((..(((....)))))) | -12.3 kcal/mol | 35.1 °C |

| Sequence | folding enthalpy [1] | Tm [2] |
| --- | --- | --- |
| GATATCACGAAAGTGATC (((..(((....)))))) | -9.68 kcal/mol | 39.4 °C |
| GTTGCCCGAAAGGGTAAC (((.(((....))).))) | -31.6 kcal/mol | 60.9 °C |
| GATCTAGTTCTAGATC ((((((....)))))) | -34.8 kcal/mol | 46.6 °C |
| GTAGGCGAAAGCCTTAC ((((((....))).))) | -9.64 kcal/mol | 44.9 °C |
| GATCAAGGCTTTGATC ((((((....)))))) | -42 kcal/mol | 50.1 °C |
| GCTTACCGAAAGGTTAGC (((.(((....))).))) | -35 kcal/mol | 52.8 °C |
| GCCCTAGCGAAAGCTGGC (((..(((....)))))) | -13.7 kcal/mol | 48 °C |
| GCCCTGCGAAAGCATTGC ((..(((....)))..)) | -8.56 kcal/mol | 29.3 °C |
| GTGGCCGAAAGGCTACAC ((((((....)))..))) | -13.5 kcal/mol | 58.2 °C |
| GGCGTTGGAAACGACGTC (.(((.(....).))).) | -29.8 kcal/mol | 58.1 °C |
| GGGCTGGGAAACCAACCC (((.(((....))).))) | -30 kcal/mol | 49 °C |
| GGGAGGGAAACCTCCC ((((((....)))))) | -32 kcal/mol | 65.8 °C |
| GCGTTAGGAAACTAATGC ((.((((....)))).)) | -43.2 kcal/mol | 47.5 °C |
| GATCAGTTTTCTGATC ((((((....)))))) | -30.5 kcal/mol | 52.3 °C |
| GCTGGAGGAAACTTCGGC ((.(.((....)).).)) | -29.6 kcal/mol | 37.2 °C |
| GATCATTCCATGATC ((((((...)))))) | -39.4 kcal/mol | 51 °C |
| GGATTCCGAAAGGACTCC (((.(((....))).))) | -38.8 kcal/mol | 47 °C |
| GTGTCAGGAAACCAACAC ((((..(....)..)))) | -13.5 kcal/mol | 28 °C |
| GATCTCGGTGAGATC ((((((...)))))) | -12.9 kcal/mol | 55.9 °C |
| GGCATGCGAAAGCACGCC (((.(((....))).))) | -27.3 kcal/mol | 63.4 °C |
| GCCCCCGCGAAAGCGGGC (((..(((....)))))) | -4.3 kcal/mol | 34.8 °C |
| GATCCCGAAAGGGGCATC ((((((....)))..))) | -11.6 kcal/mol | 35.6 °C |
| GTATTCGAAAGAAGTAC ((((((....))).))) | -8.84 kcal/mol | 24.9 °C |
